Holding throughout (type): ADME, organism-based
Holding throughout (conditions): in vivo

The subject of series [1] is Rattus norvegicus. Description: Distribution of [125I]-AC in cerebellum after intravenous administration in rat after 2hours, expressed as percent dose/gram. A digest of the protocol: (§1)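 Rats received the radioiodinated ligand intravenously and were killed with ether at 1 h or 2 h (six per time point). Organs and brain regions (striatum, cerebellum, thalamus, rest of brain) were sampled and counted. Uptake was calculated as percent injected dose per gram tissue, reported ± SD. The striatum/cerebellum ratio was taken from the regional uptake values.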

The test system of series [2] is Rattus norvegicus. Description: Distribution of [125I]AC in thalamus after intravenous administration in rat after 2hours, expressed as percent dose/gram. In short, it runs like this:
as §1

Series [3] relates to Rattus norvegicus. Description: Distribution of [125I]-AC in heart after intravenous administration in rat after 2hours, expressed as percent dose/gram. In short, it runs like this: as §1
The test system of series [4] is Rattus norvegicus. The experiment in a line: Distribution of [125I]AC in heart after intravenous administration in rat after 1hour, expressed as percent dose/gram. In short, it runs like this:
as §1

The subject of series [5] is Rattus norvegicus. The experiment in a line: Distribution of [125I]-AC in thalamus after intravenous administration in rat after 1hour, expressed as percent dose/gram. In short, it runs like this:
as §1

The subject of series [6] is Rattus norvegicus. The experiment in a line: Distribution of [125I]AC in rest of the brain after intravenous administration in rat after 1hour, expressed as percent dose/gram. A digest of the protocol:
as §1

The test system of series [7] is Rattus norvegicus. Description: Distribution of [125I]AC in cerebellum after intravenous administration in rat after 1hour, expressed as percent dose/gram. In short, it runs like this:
as §1

In series [8] the test system is Rattus norvegicus. The experiment in a line: Distribution of [125I]AC in rest of the brain after intravenous administration in rat after 2hours, expressed as percent dose/gram. In short, it runs like this:
as §1

The subject of series [9] is Rattus norvegicus. The experiment in a line: Distribution of [125I]AC in striatum after intravenous administration in rat after 2hours, expressed as percent dose/gram. In short, it runs like this: as §1
The species named for series [10] is Rattus norvegicus. Description: Ratio of striatum/cerebellum distribution in rat after 1 hr. A digest of the protocol: as §1
For series [11], the system named is Rattus norvegicus. Description: Distribution of [125I]-AC in blood after intravenous administration in rat after 2hours, expressed as percent dose/gram. A digest of the protocol: as §1
Series [12] deals with Rattus norvegicus. Description: Distribution of [125I]AC in blood after intravenous administration in rat after 1hour, expressed as percent dose/gram. In short, it runs like this: as §1
The subject of series [13] is Rattus norvegicus. The experiment in a line: Distribution of [125I]AC in striatum after intravenous administration in rat after 1hour, expressed as percent dose/gram. A digest of the protocol:
as §1

For series [14], the species on record is Rattus norvegicus. Description: Ratio of striatum/cerebellum distribution in rat after 2 hr. In short, it runs like this: as §1
Series [15] relates to Rattus norvegicus. Description: Distribution of [125I]iodoclebopride in heart after intravenous administration in rat after 2hours, expressed as percent dose/gram. A digest of the protocol: as §1
In series [16] the test system is Rattus norvegicus. The experiment in a line: Distribution of [125I]iodoclebopride in thalamus after intravenous administration in rat after 2hours, expressed as percent dose/gram. A digest of the protocol: as §1
For series [17], the system named is Rattus norvegicus. Description: Distribution of [125I]iodoclebopride in striatum after intravenous administration in rat after 2hours, expressed as percent dose/gram. A digest of the protocol: as §1
Series [18] relates to Rattus norvegicus. The experiment in a line: Distribution of [125I]iodoclebopride in heart after intravenous administration in rat after 1hour, expressed as percent dose/gram. A digest of the protocol:
as §1

The subject of series [19] is Rattus norvegicus. The experiment in a line: Distribution of [125I]iodoclebopride in cerebellum after intravenous administration in rat after 1hour, expressed as percent dose/gram. In short, it runs like this:
as §1

For series [20], the system named is Rattus norvegicus. Description: Distribution of [125I]iodoclebopride in blood after intravenous administration in rat after 1hour, expressed as percent dose/gram. In short, it runs like this: as §1
Series [21] relates to Rattus norvegicus. The experiment in a line: Distribution of [125I]Iodoclebopride in rest of the brain after intravenous administration in rat after 2hours, expressed as percent dose/gram. In short, it runs like this: as §1
Series [22] concerns Rattus norvegicus. Description: Distribution of [125I]iodoclebopride in cerebellum after intravenous administration in rat after 2hours, expressed as percent dose/gram. A digest of the protocol:
as §1

Series [23] deals with Rattus norvegicus. The experiment in a line: Distribution of [125I]iodoclebopride in blood after intravenous administration in rat after 2hours, expressed as percent dose/gram. In short, it runs like this: as §1
The subject of series [24] is Rattus norvegicus. Description: Distribution of [125I]iodoclebopride in thalamus after intravenous administration in rat after 1hour, expressed as percent dose/gram. A digest of the protocol: as §1
The test system of series [25] is Rattus norvegicus. The experiment in a line: Distribution of [125I]iodoclebopride in striatum after intravenous administration in rat after 1hour, expressed as percent dose/gram. A digest of the protocol: as §1
In series [26] the test system is Rattus norvegicus. Description: Distribution of [125I]Iodoclebopride in rest of the brain after intravenous administration in rat after 1hour, expressed as percent dose/gram. A digest of the protocol: as §1

SMILES strings stand for the structures.

With `COc1cc(N)c(I)cc1C(=O)NC1CCN(Cc2ccccc2)CC1`, the Tissue distribution in the series with Rattus norvegicus [1] was found to be 0.23%; in the series with Rattus norvegicus [2], 0.22%; in the series with Rattus norvegicus [3] it was 0.3%; with Rattus norvegicus [4], 0.35%; in the series on Rattus norvegicus [5], 0.27%; with Rattus norvegicus [6], 0.18%. The Tissue distribution came out at 0.26% in the series with Rattus norvegicus [7]; 0.16% with Rattus norvegicus [8]; 0.38% in the series on Rattus norvegicus [9]; 0.29% in the series with Rattus norvegicus [11]; 0.33% in the series on Rattus norvegicus [12]; 0.5% in the series on Rattus norvegicus [13]. In addition, the Ratio in the series filed under Rattus norvegicus [10] amounted to 1.92; in the series listed under Rattus norvegicus [14], 1.65.

Regarding `COc1cc(N=[N+]=[N-])c(I)cc1C(=O)NC1CCN(Cc2ccccc2)CC1` [IODOAZIDOCLEBOPRIDE], the Tissue distribution was found to be 1.34% in the series on Rattus norvegicus [15]; 1.12% with Rattus norvegicus [16]; 2.52% in the series with Rattus norvegicus [17]; 1.61% in the series on Rattus norvegicus [18]; 1.13% in the series on Rattus norvegicus [19]; 0.32% in the series with Rattus norvegicus [20]. In addition, the Tissue distribution in the series on Rattus norvegicus [21] is 0.73%; in the series with Rattus norvegicus [22], 1.06%; in the series with Rattus norvegicus [23] it was 0.34%; with Rattus norvegicus [24] it was 1.25%; in the series on Rattus norvegicus [25], 2.52%; in the series with Rattus norvegicus [26] it was 0.78%. For the same compound, the Ratio was found to be 2.23 in the series filed under Rattus norvegicus [10] and 2.37 in the series filed under Rattus norvegicus [14].

The values are drawn from ChEMBL document CHEMBL1122967 (J Med Chem, 1985).
